# Screens from PubChem BioAssay.
# Shown are actives, neighbours in structure and some others; about 3.2% of the full set was active somewhere.
# NR2E3 ag-1 = agonists of human nuclear receptor NR2E3; hit rate 0.12% among 320,000; inhibition of corepressor binding, % at 4.78 µM; GST-NR2E3/biotin-RetCOR TR-FRET, 1536-well; Q9Y5X4; AID 2300;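 active = percent inhibition above the cutoff of mean plus 3 SD of all tested compounds, set per screening campaign, cut at about 20% in these data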;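 also: 0% = DMSO wells and 100% = biotin wells as full block of FRET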
#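 Material: NR2E3–RetCOR corepressor complex / Amount: 1.35 nM GST-NR2E3 / Medium: Tris pH 7.5 / Compound: single nominal compound dose of 4.8 µM / Incubation: 5 h at 4 °C / Technique: TR-FRET, Eu(K)-anti-GST donor, streptavidin-D2 acceptor, ex 340, em 617/671 nm / Read-out basis: percent loss of FRET ratio relative to control wells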
# SMARCA2 act = increases SMARCA2 function in MMTV reporter cells. MG213 cells, MMTV-luciferase reporter, dexamethasone, overnight. activation, % at 9.1 µM. hit rate 1% among 370,000; in the data active = activation above about 7.8%;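 also: 0% = vehicle wells and 100% = reference activator wells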
# NR2E3 ag-2 = human photoreceptor-specific nuclear receptor agonism | Q9Y5X4 | CHO-S Gal4-NCOR/VP16-NR2E3 two-hybrid, luciferase | inhibition of corepressor binding, % at 3.98 µM | hit rate 0.35% among 360,000 | AID 602229;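 active = inhibition above the mean of all tested compounds plus 3 SD, cut at about 70% in these data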;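 also: 0% = DMSO with NR2E3 transfected cells and 100% = cells lacking NR2E3 construct; higher means lower luciferase signal from less NR2E3 corepressor binding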
# DAX1 inh-1 = DAX1 (NR0B1) inhibition, primary screen | AID 652010 | hit rate 1.1% among 370,000 | HEK293T StAR-luciferase reporter, SF-1/DAX-1 repression relief | inhibition, % at 6.8 µM;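 active = inhibition above the mean over all tested compounds plus 3 SD, cut at about 3.6% in these data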;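 also: 0% = DAX-1 cells with DMSO and 100% = cells lacking DAX-1 with DMSO; higher inhibition means more luminescence from relief of DAX-1 repression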
# JMJD2C inh = human JMJD2C demethylase inhibition; AID 2099; GST-JMJD2C(1-420) H3K9me3 demethylation, DELFIA europium; Q9H3R0; hit rate 0.069% among 330,000; inhibition, % at 2.35 µM;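 active = more than half of a compound's replicate wells show inhibition beyond 50%, single wells judged on their own value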;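 also: signal counts dimethyl H3K9 product captured on neutravidin plate; 0% = median of DMSO wells and 100% = 0.3 times that DMSO median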
# Target sequence (Q9H3R0 1-420 limits assumed): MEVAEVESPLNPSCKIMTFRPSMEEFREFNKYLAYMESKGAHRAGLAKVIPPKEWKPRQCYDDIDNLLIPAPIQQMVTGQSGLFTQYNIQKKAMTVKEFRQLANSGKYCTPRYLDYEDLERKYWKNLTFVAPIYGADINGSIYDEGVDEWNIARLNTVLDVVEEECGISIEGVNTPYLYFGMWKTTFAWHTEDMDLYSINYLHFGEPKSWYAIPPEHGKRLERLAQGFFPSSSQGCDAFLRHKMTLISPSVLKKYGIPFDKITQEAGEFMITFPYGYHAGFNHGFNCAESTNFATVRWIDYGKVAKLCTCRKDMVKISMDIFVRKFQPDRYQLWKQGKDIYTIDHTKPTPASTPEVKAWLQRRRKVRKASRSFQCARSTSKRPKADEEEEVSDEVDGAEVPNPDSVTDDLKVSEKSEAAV
# DAX1 inh-2 = inhibits human nuclear receptor DAX1 | AID 504766 | hit rate 0.99% among 340,000 | HEK293 Gal4-DAX1 luciferase reporter, luminescence | inhibition, % at 6.75 µM | P51843;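 active = inhibition above the mean over all tested compounds plus 3 SD, cut at about 4.2% in these data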;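 also: 0% = DAX1-transfected cells with DMSO and 100% = empty-vector control cells with DMSO; inhibition shows as a rise in luminescence from relieved DAX1 repression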
# Target sequence (P51843 207-470 limits assumed): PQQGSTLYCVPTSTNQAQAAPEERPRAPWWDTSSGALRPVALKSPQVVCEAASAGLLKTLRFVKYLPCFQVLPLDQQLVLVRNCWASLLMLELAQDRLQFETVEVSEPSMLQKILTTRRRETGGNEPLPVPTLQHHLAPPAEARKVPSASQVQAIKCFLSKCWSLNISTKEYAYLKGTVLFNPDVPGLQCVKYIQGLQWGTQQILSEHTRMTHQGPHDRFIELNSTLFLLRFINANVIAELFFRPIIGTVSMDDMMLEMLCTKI
# NR2E3 ag conf = confirmation of human NR2E3 agonists | shares compounds with NR2E3 ag-2 | CHO-S mammalian two-hybrid NR2E3-NCOR, luciferase luminescence | inhibition, % at 3.98 µM | hit rate 51% among 2,300;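 active = average inhibition above a cutoff equal to the mean inhibition of all tested compounds plus one SD, cut at about 70% in these data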;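 also: 0% = DMSO in NR2E3 cells and 100% = DMSO in cells lacking NR2E3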
# GAL4-VP16 luc = GAL4-VP16 reporter inhibition in NR2E3 agonist counterscreen; shares compounds with NR2E3 ag-2; CHO-S GAL4-VP16 luciferase reporter, luminescence; inhibition, % at 3.98 µM; hit rate 29% among 2,300; AID 624379;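 active = mean inhibition above a cutoff equal to the average over all tested compounds plus one standard deviation, cut at about 70% in these data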;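 also: luciferase from a UAS reporter driven by GAL4-VP16 transactivation; 0% = DMSO with VP16-transfected cells and 100% = DMSO with cells lacking VP16; higher means less reporter light so more repression of VP16 activity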
# Starred values were filed as active, the others as inactive; nt = no result given.
SMILES,NR2E3 ag-1,SMARCA2 act,NR2E3 ag-2,DAX1 inh-1,JMJD2C inh,DAX1 inh-2,NR2E3 ag conf,GAL4-VP16 luc
O=C(O)CCSc1nc2ccccc2s1,2,-10,54,-3,3,-2,53,67
O=S(=O)(c1cccs1)N1CCN(CC(O)COc2cc(Cl)ccc2Cl)CC1 (stereo not given),-2,-6,89*,-2,19,-4,96*,78*
CC1Cc2cc(S(=O)(=O)N3CCC(C(=O)N4CCN(c5ccccc5F)CC4)CC3)ccc2N1C(=O)C1CC1 (stereo not given),0,0,74*,-5,-12,-3,46,45
CCCCCCCCNc1ncnc2[nH]ncc12,nt,-5,73*,-3,nt,-3,84*,73*
COC(=O)[C@]12C[C@H](CC(=O)N3CCN(C(=O)c4ccco4)CC3)C(=O)N(Cc3ccc(Cl)cc3Cl)C1=C[C@H](C(C)(C)C)O[C@@H]2C,nt,0,nt,0,nt,nt,nt,nt
CCOc1ccc(CN(C)Cc2cc(=O)oc3c(C)c(C)ccc23)cc1OC,nt,-5,86*,-4,nt,-1,88*,81*
COc1cnc(-c2ccccn2)nc1Oc1ccccc1,2,0,59,-1,-14,-1,22,-20
CC(=O)N1CCN(C(=O)c2ccc(Cl)c(S(=O)(=O)N3CC(C)OC(C)C3)c2)CC1 (stereo not given),nt,-3,49,0,-3,0,0,4
CN(C)c1cccc(/C=C2\CC3(OC(=O)c4ccccc4)CCCN2C3)c1 (stereo not given),nt,-3,nt,0,nt,nt,nt,nt
CCCCOc1ncnc2c1[nH]c1ccccc12,-1,0,79*,-2,24,-4,92*,64
Cc1ccccc1/C=N/Nc1ccnc2cc(Cl)ccc12,3,-2,3,0,0,-1,nt,nt
CN(C)C(=O)C(=O)c1c(-c2ccccc2)cc2ccccn12,1,1,16,1,-1,1,nt,nt
COc1cnc(-c2ccccn2)nc1Sc1ccc(F)cc1,2,-1,67,-1,-6,-1,29,-8
COC(=O)[C@]12C[C@H](CC(=O)NCCC(C)C)C(=O)N(Cc3ccco3)C1=C[C@H](COCc1ccccc1)O[C@@H]2C,nt,-4,nt,-1,nt,nt,nt,nt
O=C(C1CC1)N1CCc2cc(S(=O)(=O)NCC3COc4ccccc4O3)ccc21 (stereo not given),2,0,56,0,2,2,54,55
Cc1ccc(NC(=S)N=Nc2c(O)[nH]c3ccccc23)cc1,3,7,62,-1,-6,0,25,6
FC(F)(F)c1cnc(NNC(=S)Nc2ccccc2Cl)c(Cl)c1,6,-10,52,-3,-3,-5,66,66
COc1ccc(-c2nn(-c3ccccc3)cc2/C=N/N=C(N)N)cc1OC,-1,0,0,-1,2,0,nt,nt
CN1C(=O)c2cc(NC(=O)Nc3ccccc3)ccc2OC[C@H]2O[C@@H](CC(=O)N[C@H]3CCN(Cc4ccccc4)C3)CC[C@@H]21,nt,2,nt,0,nt,nt,nt,nt
COc1ccc(/C=N/NC(=S)Nc2cccc(C(=O)O)c2)cc1,0,5,-173,1,2,-4,nt,nt
COc1ccc(-c2csc(NC(=O)C3CCN(c4ncnc5sc(C)c(C)c45)CC3)n2)cc1OC,-3,-8,78*,-4,0,-6,74*,79*
COc1cccc(NS(=O)(=O)c2ccc3c(c2)NC(=O)C(C)S3)c1 (stereo not given),-3,-4,58,0,-1,0,36,35
Cc1occc1C(=O)NNC(=O)C1CCCCC1,1,-1,-8,0,32,0,nt,nt
COc1ccc(OC)c(Nc2nc(-c3c(C)nc4ncccn34)cs2)c1,1,-4,49,-1,-2,0,-33,19
CCC(Cc1ccccc1)NS(=O)(=O)c1ccc2c(c1)NC(=O)C(C)S2 (stereo not given),4,-6,49,-1,0,-1,62,50
SMILES,NR2E3 ag-1,SMARCA2 act,NR2E3 ag-2,DAX1 inh-1,JMJD2C inh,DAX1 inh-2,NR2E3 ag conf,GAL4-VP16 luc
C[C@@H]1COc2cc(Br)ccc2S(=O)(=O)N1Cc1cn(Cc2ccc(C(F)(F)F)cc2)nn1,nt,2,nt,1,nt,nt,nt,nt
Cn1nnnc1Sc1ncnc2scc(-c3cccc4ccccc34)c12,nt,-1,60,0,nt,0,59,69
COC(=O)C(Cc1c[nH]c2ccccc12)NC(=O)c1cncc(Br)c1 (stereo not given),4,0,-14,0,-12,1,nt,nt
CCOc1ccc(S(=O)(=O)N2CCCCC2)c2ccccc12,0,-3,58,-1,6,-1,55,-10
Cc1ccc(S(=O)(=O)Nc2cccc3ncccc23)s1,3,nt,102*,nt,6,-3,53,5
CN(C)c1cccc2c1c(NC(=O)c1ccc(F)cc1)nn2C,-1,-1,-2,-1,3,2,nt,nt
O=C(c1cc(S(=O)(=O)N2CCN(c3ccccc3)CC2)ccc1Cl)N1CCCCCCC1,3,-4,67,-3,147,-1,79*,48
CC(O)CC(=O)OC[C@]12CC[C@H]3[C@@](C)(CC[C@H]4C(C)(C)CCC[C@]34C)[C@@H]1CC(C1=CC(=O)OC1O)O2 (stereo not given in full),nt,-7,67,-6,nt,nt,66,24
N=C1C(=O)OCC1c1ccccc1NC(=O)c1ccc(F)cc1 (stereo not given),-1,-2,-8,0,6,1,nt,nt
CCO[C@H]1OC(C(=O)NC2CC2)=C[C@@H](c2c[nH]c3ccccc23)[C@@H]1CCCO,-2,0,-21,0,-14,1,nt,nt
CC(=O)OC1COC(OC2C(O)C(C)OC(OC3C(OC4CCC5(C)C(CCC6(C)C5CC=C5C7CC(C)(C)CCC7(C(=O)O)CCC56C)C4(C)CO)OCC(O)C3O)C2O)C(O)C1OC(C)=O (stereo not given),2,nt,nt,nt,2,nt,nt,nt
CC1=NN(C(N)=S)C(=O)C1N=Nc1ccccc1C (stereo not given),-5,2,74*,1,-15,-1,-2,-35
CC(C)(C)C(=O)NC(=S)NNC(=O)c1ccncc1,1,-1,-38,0,2,1,nt,nt
COCCN(Cc1cc2cc3c(cc2nc1Cl)OCO3)C(=O)Nc1ccc(F)cc1,-2,-2,52,0,25,-3,64,51
Cn1c(SCC2CCCCC2)nnc1-c1ccco1,nt,-1,nt,1,nt,nt,nt,nt
CCOC(=O)[C@@]12CN(C(=O)OC(C)(C)C)CC=C1N(Cc1ccc(OC)cc1)C(=O)[C@H]2CC(=O)NCc1ccccc1,nt,-4,nt,-1,nt,nt,nt,nt
